Assay results reported in the RNAGym collection of RNA variant scans (doi:10.1126/science.aae0568).
Variants at the floor of the assay were thinned out.

B1: tRNA (parent)
chain: GUUCCGUUGGCGUAAUGGUAACGCGUCUCCCUCCUAAGGAGAAGACUGCGGGUUCGAGUCCCGUACGGAACG

Variants of: B1
Assay: yeast fitness relative to wild type (ratio to wild type); higher = fitter; tRNA-Arg(CCU), competitive growth, 37 C, YPD
Summary of the method: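 For this measurement, the tRNA-Arg(CCU) gene was varied by chemical synthesis at a 3% per-site mutation rate across 69 sites, and each variant was placed at the native genomic locus in Saccharomyces cerevisiae. The pooled strains went through a 24-hour competition in YPD at 37°C in six parallel replicates, with amplicons from start and end populations read by 100-nucleotide paired-end sequencing. Darwinian fitness relative to wild type followed from the change in each genotype's frequency. Genotypes needed ≥ 100 starting reads, and estimates < 0.5 were set to 0.5.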
In the case of U19G A20C U26C G41A G63A C66U, the yeast fitness is reported as ≤ 0.5.
In the case of U19C G38C C62G, the yeast fitness is reported as ≤ 0.5.
For A20C C24G A40C C55G, the yeast fitness was ≤ 0.5.
Variant U19G C55G C66U has a yeast fitness of 0.536.
In the case of A20C A21U A42U, the yeast fitness is reported as ≤ 0.5.
A20C C55U gave a yeast fitness of 0.612.
Work on U19G U32G yielded a yeast fitness of 0.62.
Variant U19C U26C G44A has a yeast fitness of 0.521.
For U19C C31U G56A G68C, the yeast fitness was ≤ 0.5.
For A20C U32G A45G U53A U54A, the yeast fitness was 0.533.
In the case of U19C C24U C31G U35A C61A A69C, the yeast fitness is reported as ≤ 0.5.
U19G C24G U28C gave a yeast fitness of 0.681.
With A20C C22G C29A C55G G56C the yeast fitness was ≤ 0.5.
U19C C31A G41C gave a yeast fitness of 0.577.
With U19C C31A G50U C62G the yeast fitness was ≤ 0.5.
With U19C C31U C33G G41A C49G U54C the yeast fitness was ≤ 0.5.
U19C C49A A57C showed a yeast fitness of 0.599.
In the case of A20C C24G A37G, the yeast fitness is reported as ≤ 0.5.
In the case of U19G G52C C62A, the yeast fitness is reported as ≤ 0.5.
In the case of A20C C24G C33G, the yeast fitness is reported as ≤ 0.5.
U19G C49U C62A gave a yeast fitness of 0.598.
A20C C24G showed a yeast fitness of 0.679.
For U19G A40G C55G A65C, the yeast fitness was ≤ 0.5.
In the case of A20C C22U U47A C62U, the yeast fitness is reported as 0.643.
In the case of U19C C49A C55U, the yeast fitness is reported as ≤ 0.5.
For U19C G56A, the yeast fitness was 0.91.
In the case of U19G C55U, the yeast fitness is reported as 0.762.
In the case of U19C G44C A69U, the yeast fitness is reported as 0.762.
In the case of A20C C30U G68A, the yeast fitness is reported as ≤ 0.5.
For A20C A65C, the yeast fitness was 0.957.
Work on A20C A36U G39C yielded a yeast fitness of 0.618.
With A20C C34G G67U A69G the yeast fitness was ≤ 0.5.
With U19G A20U U26A G38C A45G C46G G50A G56C the yeast fitness was ≤ 0.5.
Work on U19G U47A yielded a yeast fitness of 0.771.
With U19C C29G U32G C61U C66A the yeast fitness was ≤ 0.5.
For A20C C34G A43U, the yeast fitness was ≤ 0.5.
For A20C C22G U47G G51C G63A G68C, the yeast fitness was ≤ 0.5.
For U19G U28G A36U C46U C61U, the yeast fitness was ≤ 0.5.
In the case of U19G A57G C66U, the yeast fitness is reported as ≤ 0.5.
For U19G A20U A69U, the yeast fitness was 0.86.
With A20C G41C A42C G56A U64C the yeast fitness was ≤ 0.5.
Variant A20C C27U C55U has a yeast fitness of 0.76.
With A20C A21G A45U G67C the yeast fitness was 0.61.
For A20C A40G C62G, the yeast fitness was 0.864.
Work on U19C C29G yielded a yeast fitness of 0.578.
U19C C29U gave a yeast fitness of 0.948.
With A20C C34U G52A G68A the yeast fitness was ≤ 0.5.
With A20C C31A C34G A57G A65U the yeast fitness was ≤ 0.5.
Work on U19G A37G yielded a yeast fitness of 0.76.
Variant A20C C22U A43U has a yeast fitness of 0.584.
With A20C C22G C60A the yeast fitness was ≤ 0.5.
A20C C34U G52A showed a yeast fitness of 0.574.
U19C C30U C55G G58C gave a yeast fitness of 0.533.
A20C C30U C46A C62G A65G showed a yeast fitness of 0.534.
For A20C A40C G48C, the yeast fitness was 0.719.
For A20C C34A A37G C46A A70C, the yeast fitness was ≤ 0.5.
With A20C C62A G68C the yeast fitness was ≤ 0.5.
With A20C C33A G39A the yeast fitness was ≤ 0.5.
In the case of U19G A20U C27G G58A, the yeast fitness is reported as 0.527.
In the case of A20C A37C C66U, the yeast fitness is reported as ≤ 0.5.
In the case of U19C U26C G41C A43U A57G, the yeast fitness is reported as ≤ 0.5.
For A20C C24U G44A C60G, the yeast fitness was ≤ 0.5.
Work on A20C C30A C55A G67A yielded a yeast fitness of 0.534.
In the case of U19C G38A, the yeast fitness is reported as 1.01.
A20C G41A gave a yeast fitness of 0.779.
In the case of U19C C29A A37G, the yeast fitness is reported as ≤ 0.5.
In the case of U19G C30U C55U A57G, the yeast fitness is reported as ≤ 0.5.
U19C C31A showed a yeast fitness of 0.768.
For U19G C61U, the yeast fitness was 0.77.
In the case of U19G C29A A45U, the yeast fitness is reported as ≤ 0.5.
For U19C G50A C55A G63A C66A, the yeast fitness was ≤ 0.5.
A20C A57G G63A showed a yeast fitness of 0.558.
With U19C C46A C60G G67C the yeast fitness was ≤ 0.5.
U19G A21G showed a yeast fitness of 1.05.
A20C U28C C34A showed a yeast fitness of 0.791.
In the case of U19C U26G, the yeast fitness is reported as 0.815.
Variant U19C U26C has a yeast fitness of 0.928.
With U19C C34U A43U G63A A70C the yeast fitness was ≤ 0.5.
With A20C U28C C29A A36U A40U C49G G63C A70U the yeast fitness was ≤ 0.5.
Work on A20C C60A yielded a yeast fitness of 0.587.
In the case of A20C C24G C29G A37G C66G, the yeast fitness is reported as ≤ 0.5.
Work on A20C G56U yielded a yeast fitness of 0.765.
With A20C G56A the yeast fitness was 0.866.
U19C C34A G50C G56A showed a yeast fitness of 0.55.
In the case of A20C C22A C27G G51C, the yeast fitness is reported as ≤ 0.5.
In the case of A20C A36G, the yeast fitness is reported as 0.908.
Variant U19G C27G A65C C66G has a yeast fitness of 0.907.
With A20C C24U A57G C61U the yeast fitness was 0.617.
In the case of U19G C33G U47A, the yeast fitness is reported as 0.542.
Work on U19G G68C yielded a yeast fitness of 0.802.
Work on U19C U32A G67A yielded a yeast fitness of 0.65.
With U19G G50U G58A C66U the yeast fitness was 0.541.
With U19G U28A the yeast fitness was 0.613.
Work on U19C U28C G68C yielded a yeast fitness of 0.67.
Variant A20C C30U has a yeast fitness of 0.903.
With A20C C22U A40U A65G A69C the yeast fitness was ≤ 0.5.
A20C C49G showed a yeast fitness of 0.795.
With A20C C49U the yeast fitness was 1.03.
Variant A20C U28C A40U has a yeast fitness of 0.971.
With A20C A21G G67C the yeast fitness was 0.712.
Variant A20C C31G A36G has a yeast fitness of 0.764.
U19C G41C gave a yeast fitness of 0.987.
U19C U53C gave a yeast fitness of 0.694.
A20C C29G A65U gave a yeast fitness of 0.51.
With U19C G48C C55U the yeast fitness was ≤ 0.5.
For A20C G25C A40C A43C C55A C61G C66G, the yeast fitness was ≤ 0.5.
In the case of U19C C30G U59C A69U, the yeast fitness is reported as ≤ 0.5.
In the case of U19G C29A A69U, the yeast fitness is reported as ≤ 0.5.
In the case of U19G U26A U28C, the yeast fitness is reported as ≤ 0.5.
In the case of A20C C46A C49G, the yeast fitness is reported as 0.548.
With U19C C29G A40C the yeast fitness was ≤ 0.5.
For U19G A20U U53A G56A A65U, the yeast fitness was ≤ 0.5.
Variant A20C C30A C55G has a yeast fitness of 0.557.
A20C C30A C55A gave a yeast fitness of 0.571.
For A20C G23A C29U A36C A43C, the yeast fitness was ≤ 0.5.
In the case of U19C C55A C66A, the yeast fitness is reported as ≤ 0.5.
With A20C C27U C34G A43C C61U C62G the yeast fitness was ≤ 0.5.
With U19G A37G C66U the yeast fitness was 0.639.
For A20C C24U C61G, the yeast fitness was ≤ 0.5.
For A20C C34G, the yeast fitness was 0.527.
A20C C34U showed a yeast fitness of 0.65.
For A20C U28C C30A G44C A45G C55A G63C, the yeast fitness was ≤ 0.5.
U19C U28C C46U showed a yeast fitness of 0.712.
In the case of U19C C55U C61A, the yeast fitness is reported as ≤ 0.5.
For A20C G25C C33U C60A C66G, the yeast fitness was ≤ 0.5.
A20C A42U gave a yeast fitness of 0.782.
U19C C29U A43G gave a yeast fitness of 0.677.
In the case of U19C C30A U47C, the yeast fitness is reported as 0.693.
In the case of A20C C24G A42G, the yeast fitness is reported as 0.585.
For U19G C27U A42C, the yeast fitness was ≤ 0.5.
With U19G C33G A37C C49G the yeast fitness was ≤ 0.5.
In the case of A20C G63A, the yeast fitness is reported as 0.843.
With A20C C22U C66U the yeast fitness was 0.622.
U19G C34G A69C showed a yeast fitness of 0.504.
U19G C34U showed a yeast fitness of 0.687.
In the case of U19C C31G A65U, the yeast fitness is reported as 0.596.
For U19C C24U A70C, the yeast fitness was 0.755.
Work on U19C C24U A70U yielded a yeast fitness of 0.849.
With U19C U28C C46A A70C the yeast fitness was 0.545.
Variant U19G A43U has a yeast fitness of 1.04.
For U19G A43C, the yeast fitness was 0.971.
For A20C A45C C46U, the yeast fitness was 0.587.
A20C C24A G56A C62U A70C showed a yeast fitness of 0.588.
A20C A43C showed a yeast fitness of 0.816.
In the case of A20C C34G C66U, the yeast fitness is reported as ≤ 0.5.
For A20C U35A A36G G44C G68U, the yeast fitness was ≤ 0.5.
With U19G A69U the yeast fitness was 0.892.
Variant U19G A69C has a yeast fitness of 0.856.
In the case of U19C G63A, the yeast fitness is reported as 0.918.
U19G C62U showed a yeast fitness of 0.857.
Work on U19C G39C G41C yielded a yeast fitness of 0.51.
For U19G A43C U53C C55G G67C A69C, the yeast fitness was ≤ 0.5.
With A20C G48A C49A the yeast fitness was 0.557.
For A20C A21U C27G U32C U35G, the yeast fitness was ≤ 0.5.
In the case of A20C C27U A40C, the yeast fitness is reported as 0.63.
Variant A20C C31A U59C has a yeast fitness of 0.599.
In the case of U19G C60U C61G G67A, the yeast fitness is reported as ≤ 0.5.
In the case of A20C A40G A65G, the yeast fitness is reported as 0.57.
In the case of U19C C27G U47A, the yeast fitness is reported as ≤ 0.5.
A20C C34A A37G C62U C66U gave a yeast fitness of 0.554.
A20C G48A gave a yeast fitness of 0.908.
With U19G G38C the yeast fitness was 0.637.
With U19C C33A C34G the yeast fitness was ≤ 0.5.
With U19G A20U G52A the yeast fitness was 0.698.
Work on A20C C29U yielded a yeast fitness of 0.715.
In the case of A20C C29A, the yeast fitness is reported as 0.635.
A20C C29U C66U showed a yeast fitness of 0.603.
